This is an account of results in ChEMBL document CHEMBL2150980 (Eur J Med Chem, 2012).

For one assay, the target named is T1, Alpha-1A adrenergic receptor (Rattus norvegicus, UniProt P43140).
T1 sequence (P43140 whole entry): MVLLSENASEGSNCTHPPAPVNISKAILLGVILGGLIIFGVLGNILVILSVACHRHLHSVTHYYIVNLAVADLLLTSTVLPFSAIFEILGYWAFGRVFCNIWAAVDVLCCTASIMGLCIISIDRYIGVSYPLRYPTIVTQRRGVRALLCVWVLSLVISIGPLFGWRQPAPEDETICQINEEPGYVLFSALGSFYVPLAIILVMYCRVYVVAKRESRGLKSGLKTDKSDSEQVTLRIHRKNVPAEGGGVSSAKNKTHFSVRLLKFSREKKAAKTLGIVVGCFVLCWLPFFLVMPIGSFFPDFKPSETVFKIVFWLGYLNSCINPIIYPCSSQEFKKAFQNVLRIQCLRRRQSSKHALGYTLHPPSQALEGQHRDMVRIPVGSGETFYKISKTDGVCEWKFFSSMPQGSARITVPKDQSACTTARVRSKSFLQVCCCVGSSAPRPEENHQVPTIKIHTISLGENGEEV
As to the kind of experiment: Antagonist activity at alpha1A adrenoceptor in Sprague-Dawley rat prostatic vas deferens assessed as inhibition of noradrenaline-induced contractions after 30 mins. To be noted: read-out: pA2 (converted). In kind it is functional, tissue-based.
As to `COc1cccc(OC)c1OCCNC[C@H]1COc2cccc(Cl)c2O1.Cl`, the Kb was 0.275 nM.

On to `COc1cccc(OC)c1OCCNC[C@H]1COc2c(OC)cccc2O1.Cl`, for which the Kb was 53.7 nM.

On to `COc1cccc(OC)c1OCCNC[C@H]1COc2cccc(F)c2O1.Cl`, for which the Kb is 28.8 nM.

With `COc1cccc(OC)c1OCCNC[C@H]1COc2cccc(OC)c2O1.Cl`, the Kb was 1.7 nM.

Regarding `COc1cccc(OC)c1OCCNC[C@H]1COc2cccc(O)c2O1.Cl`, the Kb was 166 nM.

For another assay, the target named is T2, Alpha-1B adrenergic receptor (Rattus norvegicus, UniProt P15823).
T2 sequence (P15823 whole entry): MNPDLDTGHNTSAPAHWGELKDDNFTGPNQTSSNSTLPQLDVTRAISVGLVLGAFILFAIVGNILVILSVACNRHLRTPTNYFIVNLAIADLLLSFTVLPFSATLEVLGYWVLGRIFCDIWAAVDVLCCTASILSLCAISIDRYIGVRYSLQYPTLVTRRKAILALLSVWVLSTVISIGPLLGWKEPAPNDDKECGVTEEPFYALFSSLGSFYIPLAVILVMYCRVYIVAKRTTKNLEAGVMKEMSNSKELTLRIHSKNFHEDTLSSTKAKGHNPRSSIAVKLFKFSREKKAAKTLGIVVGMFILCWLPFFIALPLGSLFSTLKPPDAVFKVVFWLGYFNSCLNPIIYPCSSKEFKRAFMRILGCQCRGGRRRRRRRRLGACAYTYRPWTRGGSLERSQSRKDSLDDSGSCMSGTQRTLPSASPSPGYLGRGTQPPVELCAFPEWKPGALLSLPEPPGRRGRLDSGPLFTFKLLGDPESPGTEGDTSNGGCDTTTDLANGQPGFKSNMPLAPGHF
As to the kind of experiment: Antagonist activity at alpha1B adrenoceptor in Sprague-Dawley rat spleen assessed as inhibition of phenylephrine-induced contractions after 30 mins. In kind it is functional, tissue-based. The following applies: read-out: pA2 (converted).
As for `COc1cccc(OC)c1OCCNC[C@H]1COc2cccc(Cl)c2O1.Cl`, the Kb is 8.91 nM.

`COc1cccc(OC)c1OCCNC[C@H]1COc2c(OC)cccc2O1.Cl`: the Kb is 16.6 nM.

`COc1cccc(OC)c1OCCNC[C@H]1COc2cccc(F)c2O1.Cl`: the Kb is 2.75 nM.

As for `COc1cccc(OC)c1OCCNC[C@H]1COc2cccc(OC)c2O1.Cl`, the Kb was 0.263 nM.

In the case of `COc1cccc(OC)c1OCCNC[C@H]1COc2cccc(O)c2O1.Cl`, the Kb is 15.8 nM.

A further assay addresses T3, Adrenergic receptor alpha-2 (Rattus norvegicus, UniProt P22086+P19328+P22909).
T3 sequence (P22086 whole entry): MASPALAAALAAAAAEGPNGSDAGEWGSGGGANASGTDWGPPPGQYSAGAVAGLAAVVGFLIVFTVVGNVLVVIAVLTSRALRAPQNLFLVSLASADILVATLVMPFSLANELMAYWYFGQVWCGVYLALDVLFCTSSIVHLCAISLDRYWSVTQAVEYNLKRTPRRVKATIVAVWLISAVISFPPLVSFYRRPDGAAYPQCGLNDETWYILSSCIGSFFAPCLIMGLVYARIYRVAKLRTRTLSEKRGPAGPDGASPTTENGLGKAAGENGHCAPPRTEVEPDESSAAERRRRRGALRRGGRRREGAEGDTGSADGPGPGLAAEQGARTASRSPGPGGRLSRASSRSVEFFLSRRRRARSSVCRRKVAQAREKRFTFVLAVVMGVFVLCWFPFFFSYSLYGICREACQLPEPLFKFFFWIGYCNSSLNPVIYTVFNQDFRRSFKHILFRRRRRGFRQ
T3 sequence (P19328 whole entry): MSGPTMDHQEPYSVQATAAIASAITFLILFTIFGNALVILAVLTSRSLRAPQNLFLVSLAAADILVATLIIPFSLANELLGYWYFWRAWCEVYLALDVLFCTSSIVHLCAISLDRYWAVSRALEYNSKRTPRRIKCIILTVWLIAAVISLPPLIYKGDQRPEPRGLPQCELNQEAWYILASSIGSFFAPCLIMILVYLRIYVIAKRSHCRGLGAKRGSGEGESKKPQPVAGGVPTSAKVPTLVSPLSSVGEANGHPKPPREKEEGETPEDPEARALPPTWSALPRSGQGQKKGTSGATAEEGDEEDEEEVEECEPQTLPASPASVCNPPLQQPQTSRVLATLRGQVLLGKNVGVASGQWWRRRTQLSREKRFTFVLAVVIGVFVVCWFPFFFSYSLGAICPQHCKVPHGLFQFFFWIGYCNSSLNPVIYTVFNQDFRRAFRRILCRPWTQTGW
T3 sequence (P22909 whole entry): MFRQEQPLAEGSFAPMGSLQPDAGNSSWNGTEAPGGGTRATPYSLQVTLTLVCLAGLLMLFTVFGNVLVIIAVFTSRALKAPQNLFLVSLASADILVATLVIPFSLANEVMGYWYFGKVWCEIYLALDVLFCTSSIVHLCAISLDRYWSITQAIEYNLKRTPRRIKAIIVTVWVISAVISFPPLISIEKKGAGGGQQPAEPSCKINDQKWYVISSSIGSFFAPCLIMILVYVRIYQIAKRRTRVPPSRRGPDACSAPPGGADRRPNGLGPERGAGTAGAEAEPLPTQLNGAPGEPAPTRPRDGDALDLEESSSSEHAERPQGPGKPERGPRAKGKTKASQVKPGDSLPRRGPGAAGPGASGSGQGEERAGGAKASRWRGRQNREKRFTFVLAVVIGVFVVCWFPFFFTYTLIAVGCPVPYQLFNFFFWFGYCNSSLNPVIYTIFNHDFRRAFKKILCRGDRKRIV
As to the kind of experiment: Antagonist activity at alpha2 adrenoceptor in Sprague-Dawley rat prostatic vas deferens assessed as suppression of clonidine-mediated inhibition of twitch response after 30 mins. The assay is classed as functional, tissue-based.
Settings: not given
Put shortly: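 Prostatic vas deferens segments (1.5–2 cm) in Krebs at 37 °C, field-stimulated at 0.1 Hz with 3 ms square pulses, 20–40 V. Equilibrated 1 h at 0.35 g resting tension.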
For the compound `COc1cccc(OC)c1OCCNC[C@H]1COc2cccc(Cl)c2O1.Cl`, the pA2 (commonly a measure of antagonist potency on a negative log scale) was found to be 6.02.

With `COc1cccc(OC)c1OCCNC[C@H]1COc2c(OC)cccc2O1.Cl`, the pA2 worked out at 5.67.

On to `COc1cccc(OC)c1OCCNC[C@H]1COc2cccc(F)c2O1.Cl`, for which the pA2 was 6.26.

Regarding `COc1cccc(OC)c1OCCNC[C@H]1COc2cccc(OC)c2O1.Cl`, the pA2 is 6.23.

As for `COc1cccc(OC)c1OCCNC[C@H]1COc2cccc(O)c2O1.Cl`, the pA2 is below 5.
